Screens (PubChem BioAssay)
The list is not random: actives were taken first. Their share in the collection is about 4.3%.
Rin1-Abl PPI inh – human Rin1-Abl interaction inhibition; TR-FRET Rin1/Abl binding, biochemical; inhibition, % at 7.35 µM; 0.4% of 360,000 active; in the data active = inhibition above about 5%, passing the limit was not always enough
SUMO HTRF inh – SUMOylation inhibition; P63279; 0.36% of 290,000 active; HTRF SUMOylation assay, SAE1/SAE2 + UBC9, in vitro; inhibition, % at 35 µM; in the data active = inhibition above about 50%, passing the limit was not always enough
RBBP9 inhibitor – inhibitors of human serine hydrolase RBBP9; O75884; recombinant RBBP9, FP-Rh probe fluorescence polarization; inhibition, % at 7.94 µM; 0.2% of 220,000 active; AID 1515;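 active = inhibition above the campaign mean of all tested compounds plus 3 SD, cut at about 14% in these data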
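Test system: recombinant human RBBP9. Quantity: 2.5 µM RBBP9 dispensing solution, before mixing. Detection: FP readout at 525/598 nm. Reagent: Serine-hydrolase probe FP-Rh, 375 nM pre-mixing. Measure: % inhibition. Control set: DMSO-treated enzyme wells and wells lacking RBBP9. Buffer or medium: Tris-NaCl-Pluronic buffer, pH 8.0. Times: preincubation 30 min plus labeling 45 min at 25 °C.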
PREPL inhibitor – inhibits the human prolyl oligopeptidase-like enzyme; AID 2751; recombinant PREPL, fluorescence polarization activity-based probe; Q4J6C6; inhibition, % at 5.96 µM; 0.68% of 320,000 active; in the data active = inhibition above about 43%
Target sequence (Q4J6C6 whole entry, looked up): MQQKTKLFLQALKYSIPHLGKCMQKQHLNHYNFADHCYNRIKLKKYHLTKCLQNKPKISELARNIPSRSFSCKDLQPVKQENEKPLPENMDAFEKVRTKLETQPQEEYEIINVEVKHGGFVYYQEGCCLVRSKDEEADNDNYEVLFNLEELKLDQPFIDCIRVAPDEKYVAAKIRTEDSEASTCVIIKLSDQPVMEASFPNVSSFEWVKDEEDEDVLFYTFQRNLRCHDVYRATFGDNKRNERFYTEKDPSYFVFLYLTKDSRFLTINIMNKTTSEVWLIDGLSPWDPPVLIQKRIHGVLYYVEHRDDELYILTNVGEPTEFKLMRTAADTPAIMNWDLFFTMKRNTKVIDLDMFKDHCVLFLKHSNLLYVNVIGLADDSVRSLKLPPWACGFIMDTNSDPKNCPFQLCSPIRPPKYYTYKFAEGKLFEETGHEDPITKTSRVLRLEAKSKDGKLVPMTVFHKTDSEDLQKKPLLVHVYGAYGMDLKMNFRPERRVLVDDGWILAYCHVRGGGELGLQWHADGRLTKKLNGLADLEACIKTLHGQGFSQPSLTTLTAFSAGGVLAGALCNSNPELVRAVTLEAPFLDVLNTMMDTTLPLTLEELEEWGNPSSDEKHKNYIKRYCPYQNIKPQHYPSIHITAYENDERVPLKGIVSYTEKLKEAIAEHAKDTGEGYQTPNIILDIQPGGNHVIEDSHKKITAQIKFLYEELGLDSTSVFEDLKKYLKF
UBC13 inh – blocks human UBC13 polyubiquitin chain formation; 0.47% of 330,000 active; inhibition, % at 20 µM; P61088; TR-FRET; AID 485273; in the data active = inhibition above about 45%, passing the limit was not always enough
ALR inh – inhibitors of human sulfhydryl oxidase ALR | P55789 | purified ALR, DTT oxidation, H2O2 HRP-luminol luminescence | inhibition, % (test concentration not listed) | 3.8% of 290,000 active | AID 485317;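 active = mean replicate inhibition above about 79%, with every replicate also reaching it, limit read from the data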
A number is an active result.

Results for COc1cccc(/C=C2\SC(N3CCC(C)CC3)=NC2=O)c1OC ?
Rin1-Abl PPI inh: inactive; SUMO HTRF inh: inactive; PREPL inhibitor: inactive; UBC13 inh: inactive; ALR inh: inactive

Results for CCOC(=O)c1c(NC(=O)COC(=O)CCS(=O)(=O)c2ccc(C)cc2)sc(C)c1C ?
Rin1-Abl PPI inh: inactive; SUMO HTRF inh: inactive; RBBP9 inhibitor: inactive; PREPL inhibitor: inactive; UBC13 inh: inactive; ALR inh: 94

What do the screens show for `Cc1ccc(CCNc2ccc3ccccc3c2)cn1`?
Rin1-Abl PPI inh: inactive; RBBP9 inhibitor: inactive; PREPL inhibitor: inactive; UBC13 inh: inactive; ALR inh: 99

How did O=C(CSCC(=O)N1CCCCC1)OCC(=O)c1c[nH]c2ccccc12 do in these assays?
Rin1-Abl PPI inh: inactive; SUMO HTRF inh: inactive; RBBP9 inhibitor: inactive; PREPL inhibitor: inactive; UBC13 inh: inactive; ALR inh: 98

How did CC(=O)Nc1ccc(S(=O)(=O)Nc2nc3ccccc3nc2Sc2nncn2C)cc1 do in these assays?
Rin1-Abl PPI inh: inactive; SUMO HTRF inh: inactive; RBBP9 inhibitor: inactive; PREPL inhibitor: inactive; UBC13 inh: inactive; ALR inh: 99

Results for O=C(Cc1ccccc1)NNC(=S)Nc1ccccc1 ?
Rin1-Abl PPI inh: inactive; SUMO HTRF inh: inactive; RBBP9 inhibitor: inactive; PREPL inhibitor: inactive; UBC13 inh: inactive; ALR inh: inactive

Results for COc1ccc(S(=O)(=O)Nc2nnc(Cc3ccc(OC)c(OC)c3)s2)cc1 ?
Rin1-Abl PPI inh: inactive; SUMO HTRF inh: inactive; RBBP9 inhibitor: inactive; PREPL inhibitor: inactive; UBC13 inh: inactive; ALR inh: 98

Results for COc1ccc(CCN2C(=O)CC(Nc3ccc(N4CCOCC4)cc3)C2=O)cc1OC (centres undefined) ?
Rin1-Abl PPI inh: inactive; SUMO HTRF inh: inactive; RBBP9 inhibitor: inactive; PREPL inhibitor: inactive; UBC13 inh: inactive; ALR inh: 98.7

How did CC(C)=CCCC(C)CN1CCC(n2nccc2NC(=O)C2CCCC2)CC1 (centres undefined) do in these assays?
Rin1-Abl PPI inh: inactive; SUMO HTRF inh: inactive; PREPL inhibitor: inactive; UBC13 inh: inactive; ALR inh: inactive

What do the screens show for `CCCS(=O)(=O)N1CCCC(C(=O)NCCCN(C)Cc2ccccc2)C1` (centres undefined)?
Rin1-Abl PPI inh: inactive; SUMO HTRF inh: inactive; RBBP9 inhibitor: inactive; PREPL inhibitor: inactive; UBC13 inh: inactive; ALR inh: inactive

How did CN(C)c1cccc(NC(=O)CCc2ccccc2)c1 do in these assays?
Rin1-Abl PPI inh: inactive; SUMO HTRF inh: inactive; RBBP9 inhibitor: inactive; PREPL inhibitor: inactive; UBC13 inh: inactive; ALR inh: 98

What do the screens show for `Nc1nc(SCC(=O)c2c(N)n(C3CC3)c(=O)[nH]c2=O)n[nH]1`?
Rin1-Abl PPI inh: inactive; UBC13 inh: inactive

How did O=C(CCS(=O)(=O)c1ccc(Br)cc1)N1CCN(c2ccccc2)CC1 do in these assays?
Rin1-Abl PPI inh: inactive; SUMO HTRF inh: inactive; RBBP9 inhibitor: inactive; PREPL inhibitor: inactive; UBC13 inh: inactive; ALR inh: 99

How did Cc1ccc(N(CC(=O)Nc2ccccc2C(=O)NCc2ccco2)S(=O)(=O)c2ccccc2)cc1C do in these assays?
Rin1-Abl PPI inh: inactive; SUMO HTRF inh: inactive; RBBP9 inhibitor: inactive; PREPL inhibitor: inactive; UBC13 inh: inactive; ALR inh: 96.4

How did COc1ccc(N2CCN(C(=O)CCC(=O)N3CCOc4ccc(Cl)cc43)CC2)cc1 do in these assays?
Rin1-Abl PPI inh: inactive; SUMO HTRF inh: inactive; PREPL inhibitor: inactive; UBC13 inh: inactive; ALR inh: inactive

Results for O=c1oc2cc(O)ccc2c2ccccc12 ?
Rin1-Abl PPI inh: inactive; SUMO HTRF inh: inactive; RBBP9 inhibitor: inactive; PREPL inhibitor: inactive; UBC13 inh: inconclusive; ALR inh: 88

Results for CC(C)CC(=O)Nc1ccc(-c2nnn(CC(=O)NCc3ccco3)n2)cc1 ?
Rin1-Abl PPI inh: inactive; SUMO HTRF inh: inactive; RBBP9 inhibitor: inactive; PREPL inhibitor: inactive; UBC13 inh: inactive; ALR inh: inactive

How did c1ccc(CNc2nc(NCc3ccccc3)c3sccc3n2)cc1 do in these assays?
Rin1-Abl PPI inh: inactive

What do the screens show for `Cc1nnc(SCC(=O)c2ccc(Br)cc2)s1`?
Rin1-Abl PPI inh: inactive; SUMO HTRF inh: inactive; RBBP9 inhibitor: inactive; PREPL inhibitor: inactive; UBC13 inh: inactive; ALR inh: inactive

How did CCN1CCS/C1=C/C=C/C1=[N+](CC)CCS1 do in these assays?
Rin1-Abl PPI inh: inactive; SUMO HTRF inh: inactive; RBBP9 inhibitor: inactive; PREPL inhibitor: inactive; ALR inh: 97

What do the screens show for `Cc1ccc2nc3c(cc(S(=O)(=O)c4ccccc4)c(=N)n3Cc3ccco3)c(=O)n2c1`?
Rin1-Abl PPI inh: inactive; SUMO HTRF inh: 80; RBBP9 inhibitor: inactive; PREPL inhibitor: inactive; UBC13 inh: inactive; ALR inh: inactive

How did Cc1cccc(C(=O)OCC(=O)c2ccc(CC(=O)N3CCOCC3)s2)c1C do in these assays?
Rin1-Abl PPI inh: inactive; PREPL inhibitor: inactive; UBC13 inh: inactive

How did CCc1ccc(S(=O)(=O)Nc2cc(SCC(=O)O)c(O)c3ccccc23)cc1 do in these assays?
Rin1-Abl PPI inh: inactive; SUMO HTRF inh: 101; RBBP9 inhibitor: inactive; PREPL inhibitor: inactive; UBC13 inh: inactive; ALR inh: inactive

Results for CCOc1ccc(-c2nc(CSCC(=O)N3CCN(C(=O)c4ccco4)CC3)c(C)o2)cc1 ?
Rin1-Abl PPI inh: inactive; SUMO HTRF inh: inactive; RBBP9 inhibitor: inactive; PREPL inhibitor: inactive; UBC13 inh: inactive; ALR inh: 99

Results for O=C(c1cc2ccccc2o1)N1CCN=C1SCc1cccnc1 ?
Rin1-Abl PPI inh: inactive; SUMO HTRF inh: inactive; RBBP9 inhibitor: inactive; PREPL inhibitor: inactive; UBC13 inh: inactive; ALR inh: 99

How did C[C@H]1CN([C@@H](C)CO)C(=O)CCCn2nncc2CO[C@H]1CN(C)S(=O)(=O)c1ccc2c(c1)OCCCO2 do in these assays?
Rin1-Abl PPI inh: inactive

How did Oc1cccc(C=NCc2ccccc2)c1O do in these assays?
Rin1-Abl PPI inh: inactive; SUMO HTRF inh: inactive; RBBP9 inhibitor: inactive; PREPL inhibitor: inactive; UBC13 inh: inactive; ALR inh: inactive

How did O=C(O)c1cc(N/N=C/c2ccc3c(c2)OCO3)ccc1Cl do in these assays?
Rin1-Abl PPI inh: inactive; SUMO HTRF inh: inactive; RBBP9 inhibitor: inactive; PREPL inhibitor: inactive; UBC13 inh: inactive; ALR inh: inactive

What do the screens show for `CN1C(=O)CC(Nc2cccc3cccc(N)c23)C1=O` (centres undefined)?
Rin1-Abl PPI inh: inactive; SUMO HTRF inh: 90; RBBP9 inhibitor: inactive; PREPL inhibitor: inactive; UBC13 inh: inactive; ALR inh: inactive

Results for CCC(C)c1ccc(NC(=S)N2CCN(S(C)(=O)=O)CC2)cc1 (centres undefined) ?
Rin1-Abl PPI inh: inactive; SUMO HTRF inh: inactive; PREPL inhibitor: inactive; UBC13 inh: inactive; ALR inh: inactive

Results for CNc1ncnc2c1ncn2[C@H]1CN(Cc2ccc(Cl)cc2)C[C@@H](CO)O1 ?
Rin1-Abl PPI inh: inactive
